The values below come from BindingDB's records for doi:10.1016/j.bmcl.2004.04.085 (Merck Sharp & Dohme Research Laboratories, 2004).

Structures are written as SMILES.

Experiment [1] has as its target T1, Gamma-aminobutyric acid receptor subunit alpha-3/beta-3/gamma-2 (Homo sapiens, UniProt P34903+P18507+P28472).
T1 sequence (P34903 whole entry): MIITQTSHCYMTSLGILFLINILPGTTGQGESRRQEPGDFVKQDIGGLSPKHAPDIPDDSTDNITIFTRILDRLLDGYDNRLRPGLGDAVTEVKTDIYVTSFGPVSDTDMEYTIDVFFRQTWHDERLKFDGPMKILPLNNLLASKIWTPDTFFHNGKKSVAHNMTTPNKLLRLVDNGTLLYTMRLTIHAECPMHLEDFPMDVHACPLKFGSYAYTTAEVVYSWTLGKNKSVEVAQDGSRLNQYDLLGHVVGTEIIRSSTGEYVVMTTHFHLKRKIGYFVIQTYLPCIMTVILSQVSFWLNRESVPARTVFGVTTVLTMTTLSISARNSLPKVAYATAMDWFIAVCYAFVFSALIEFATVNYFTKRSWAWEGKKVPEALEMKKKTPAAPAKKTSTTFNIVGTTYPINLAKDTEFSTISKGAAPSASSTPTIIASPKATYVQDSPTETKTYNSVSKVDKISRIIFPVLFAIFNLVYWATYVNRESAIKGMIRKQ
T1 sequence (P18507 whole entry): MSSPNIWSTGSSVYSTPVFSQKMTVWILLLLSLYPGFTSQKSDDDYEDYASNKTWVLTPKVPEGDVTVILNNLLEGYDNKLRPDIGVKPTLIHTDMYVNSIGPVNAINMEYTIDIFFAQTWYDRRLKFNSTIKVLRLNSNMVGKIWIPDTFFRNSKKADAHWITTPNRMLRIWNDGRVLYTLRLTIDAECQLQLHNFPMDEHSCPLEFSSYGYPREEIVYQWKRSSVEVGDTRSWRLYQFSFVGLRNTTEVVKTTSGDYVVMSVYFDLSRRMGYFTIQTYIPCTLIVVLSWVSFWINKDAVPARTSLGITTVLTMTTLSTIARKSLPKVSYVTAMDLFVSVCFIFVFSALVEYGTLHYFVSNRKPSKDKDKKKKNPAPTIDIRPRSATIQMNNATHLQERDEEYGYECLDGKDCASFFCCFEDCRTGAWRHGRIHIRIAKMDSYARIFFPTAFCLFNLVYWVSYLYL
T1 sequence (P28472 whole entry): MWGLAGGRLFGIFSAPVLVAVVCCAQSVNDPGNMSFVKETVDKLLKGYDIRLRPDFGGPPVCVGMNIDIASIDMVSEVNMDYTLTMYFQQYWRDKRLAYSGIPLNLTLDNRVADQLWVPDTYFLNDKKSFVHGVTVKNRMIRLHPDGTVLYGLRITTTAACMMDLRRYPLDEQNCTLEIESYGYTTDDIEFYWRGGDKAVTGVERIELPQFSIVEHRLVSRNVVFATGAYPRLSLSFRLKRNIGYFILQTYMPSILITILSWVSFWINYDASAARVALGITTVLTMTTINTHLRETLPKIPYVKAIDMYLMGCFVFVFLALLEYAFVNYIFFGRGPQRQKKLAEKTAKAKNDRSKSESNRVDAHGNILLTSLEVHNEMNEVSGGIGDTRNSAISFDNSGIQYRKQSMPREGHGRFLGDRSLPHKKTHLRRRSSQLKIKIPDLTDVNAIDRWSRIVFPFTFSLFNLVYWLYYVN
The experiment in a line: In vitro binding affinity against Gamma-aminobutyric acid A receptor, alpha 3 expressed in L(tk) cells by displacement of [3H]Ro-151788. In outline: (§1)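 Binding to cloned human α1β3γ2, α2β3γ2 or α3β3γ2 receptors stably expressed in L(tk-) cells, measured as displacement of [3H]Ro15-1788; means ± SEM, n = 3-7.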
(Loss of bound radioactivity is the signal in a displacement assay; it reports binding, not function.)

In experiment [2] the target is T2, Gamma-aminobutyric acid receptor subunit alpha-1/beta-3/gamma-2 (Homo sapiens, UniProt P14867+P18507+P28472).
T2 sequence (P14867 whole entry): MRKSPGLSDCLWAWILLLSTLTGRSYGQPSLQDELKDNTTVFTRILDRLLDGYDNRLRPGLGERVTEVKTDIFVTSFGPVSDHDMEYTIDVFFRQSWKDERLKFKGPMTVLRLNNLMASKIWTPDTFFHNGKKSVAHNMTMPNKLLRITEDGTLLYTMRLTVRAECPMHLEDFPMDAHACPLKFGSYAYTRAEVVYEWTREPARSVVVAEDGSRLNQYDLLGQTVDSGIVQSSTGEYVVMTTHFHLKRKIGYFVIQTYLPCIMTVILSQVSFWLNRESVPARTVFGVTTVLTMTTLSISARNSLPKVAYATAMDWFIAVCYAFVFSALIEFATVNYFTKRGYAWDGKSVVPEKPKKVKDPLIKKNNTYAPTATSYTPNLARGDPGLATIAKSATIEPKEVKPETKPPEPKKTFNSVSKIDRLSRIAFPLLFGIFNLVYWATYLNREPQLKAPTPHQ
T2 sequence (P18507 whole entry): T1 sequence (P18507 whole entry)
T2 sequence (P28472 whole entry): T1 sequence (P28472 whole entry)
The experiment in a line: In vitro binding affinity against gamma-aminobutyric acid A receptor, alpha 1 expressed in L(tk) cells by displacement of [3H]Ro-151788. In outline:
as §1

For experiment [3], the target named is T1, Gamma-aminobutyric acid receptor subunit alpha-3/beta-3/gamma-2. The experiment is described as follows: In vitro displacement of [3H]Ro-151788 from human GABA-A receptor alpha-3-beta-3-gamma-2 subunits expressed in L(tk-) cells. In outline:
as §1

On to `O=c1c2c([nH]n1-c1ccc(Cl)cc1)C1CCCC1N=C2` (stereo not drawn) [2-(4-Chloro-phenyl)-2,5a,6,7,8,8a-hexahydro-5H-cyclopenta[b]pyrazolo[3,4-d]pyridin-3-one], for which, in experiment [1], the inhibition constant Ki (usually a dissociation constant, usually derived from enzyme kinetics or from competition with a known ligand) was found to be 1.1 nM. As for `O=c1c2c([nH]n1-c1ccc(Cl)cc1)C1CCCCCC1N=C2` (stereo not drawn) [2-(4-Chloro-phenyl)-2,5a,6,7,8,9,10,10a-octahydro-5H-1,2,5-triaza-cyclohepta[e]inden-3-one], in experiment [2], affinity was put at a Ki of 1.1 nM. For `O=c1c2c([nH]n1-c1ccc(Cl)cc1)C1CN(CC3CC3)CCC1N=C2` (stereo not drawn) [2-(4-Chloro-phenyl)-8-cyclopropylmethyl-2,5,5a,6,7,8,9,9a-octahydro-pyrazolo[4,3-c][1,6]naphthyridin-3-one], affinity in experiment [1] was put at a Ki of 7.5 nM.

As for `O=c1c2cnc3c(c2[nH]n1-c1ccc(OC2CC2)cc1)CCCC3` [2-(4-Cyclopropoxy-phenyl)-2,5,6,7,8,9-hexahydro-pyrazolo[4,3-c]quinolin-3-one], the Ki in experiment [2] amounted to 1.1 nM; in experiment [3], 2.2 nM. Consider `O=c1c2cnc3c(c2[nH]n1-c1ccc(OC(F)F)cc1)CCCC3` [2-(4-Difluoromethoxy-phenyl)-2,5,6,7,8,9-hexahydro-pyrazolo[4,3-c]quinolin-3-one], for which the inhibitory constant (Ki) was 1 nM in experiment [2] and 2.3 nM in experiment [1]. `O=c1c2cnc3c(c2[nH]n1-c1ccc(OC(F)(F)F)cc1)CCCC3` [2-(4-Trifluoromethoxy-phenyl)-2,5,6,7,8,9-hexahydro-pyrazolo[4,3-c]quinolin-3-one] came in with a Ki in experiment [2] of 7.3 nM.
